The values that follow come from ChEMBL document CHEMBL1250461, “Synthesis, binding and bioactivity of gamma-methylene gamma-lactam ecdysone receptor ligands: advantages of QSAR models for flexible receptors” (Bioorg Med Chem, 2010).

A short description of series [1]: Binding affinity to Bovicola ovis recombinant ecdysone receptor ligand binding domain after 3 hrs by fluorescence polarization assay. Summed up: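 B. ovis EcR_DEF/USP_DEF LBD heterodimer, co-expressed from baculovirus and purified by IMAC (2.51 mg/mL final). Competes with 36 nM fluorescein–inokosterone A conjugate in 50 mM sodium phosphate, 100 mM NaCl, pH 7.4 with 0.5 mg/mL BSA and 3% v/v DMSO. Compound range 3 nM–3 mM final. Incubated overnight at 4 °C, then 3 h at room temperature before polarisation (mP) read. Triplicate; IC50 from mean.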
A general note: Polarisation of emitted light reports the rotation of a fluorescent probe.

The nature of series [2]: Toxicity in Bovicola ovis assessed as mortality after 9 days. The note with it: 216 h.
The target in the next series is T1, Ecdysone receptor (Lucilia cuprina, UniProt O18531).
T1 sequence (O18531 whole entry): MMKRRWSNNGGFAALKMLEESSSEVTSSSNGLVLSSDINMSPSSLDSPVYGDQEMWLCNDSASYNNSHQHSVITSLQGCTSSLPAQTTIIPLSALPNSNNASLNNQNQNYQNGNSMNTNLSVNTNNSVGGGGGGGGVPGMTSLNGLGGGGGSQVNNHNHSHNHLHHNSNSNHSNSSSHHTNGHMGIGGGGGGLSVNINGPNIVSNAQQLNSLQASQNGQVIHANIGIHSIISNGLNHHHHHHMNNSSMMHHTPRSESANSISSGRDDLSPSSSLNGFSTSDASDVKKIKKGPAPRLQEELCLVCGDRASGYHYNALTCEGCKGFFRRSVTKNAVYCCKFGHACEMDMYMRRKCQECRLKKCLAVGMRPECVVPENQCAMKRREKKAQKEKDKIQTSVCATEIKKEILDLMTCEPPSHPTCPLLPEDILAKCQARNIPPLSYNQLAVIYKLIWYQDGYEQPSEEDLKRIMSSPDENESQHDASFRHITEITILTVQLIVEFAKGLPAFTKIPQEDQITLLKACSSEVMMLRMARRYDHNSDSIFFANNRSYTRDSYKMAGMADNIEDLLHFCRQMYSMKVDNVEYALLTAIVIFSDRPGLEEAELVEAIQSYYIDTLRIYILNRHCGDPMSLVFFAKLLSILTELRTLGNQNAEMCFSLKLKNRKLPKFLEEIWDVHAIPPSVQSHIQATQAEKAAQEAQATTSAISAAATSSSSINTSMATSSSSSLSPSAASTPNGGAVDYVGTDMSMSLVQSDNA
As to the kind of experiment: Binding affinity to Lucilia cuprina recombinant ecdysone receptor ligand binding domain after 3 hrs by fluorescence polarization assay. Summed up: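 L. cuprina EcR_DEF/USP_DEF LBD heterodimer, baculovirus co-expressed and IMAC-purified, used at 1.14 mg/mL. Fluorescence polarisation competition against 36 nM fluorescein–inokosterone A conjugate, with 0.5 mg/mL BSA and 3% v/v DMSO in 50 mM sodium phosphate/100 mM NaCl, pH 7.4. Test range 3 nM–3 mM final. Overnight at 4 °C, then 3 h re-equilibration at room temperature, mP read. Triplicate on one plate; IC50 from mean.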

The IC50 is the concentration that inhibits the measured activity by half. In general, LC50 refers to the concentration that kills 50% of the test population.

In brackets after ≈: the same amount, converted by molar mass.

As for `C=C1C(CCCC)=C(C#N)C(=O)N1c1cccc(Cl)c1C`, the IC50 in series [1] came to 4.3 µM; at Ecdysone receptor it was 8.3 µM. Also, in series [2], the LC50 turned out to be 175 µg/mL (≈ 582 µM).
For `C=C1C(CC)=C(C#N)C(=O)N1c1cc(Cl)ccc1C(C)(C)C` the same measures were 15 µM, 11 µM and 190 µg/mL (≈ 604 µM).
Regarding `C=C1C(C)=C(C#N)C(=O)N1c1ccccc1C(F)(F)F`, the IC50 in series [1] was 27.5 µM; on Ecdysone receptor, 48 µM.
As to `C=C1C(CC(C)C)=C(C#N)C(=O)N1c1cc(Cl)cc(Cl)c1`, the IC50 in series [1] came out at 5.5 µM. Also, the LC50 in series [2] was 119 µg/mL (≈ 370 µM).
For `C=C1C(CCC)=C(C#N)C(=O)N1c1cc(Cl)ccc1Cl` the same measures were 8.5 µM and 66 µg/mL (≈ 215 µM).
Regarding `C=C1C(C)=C(C#N)C(=O)N1c1cc(C(C)(C)C)ccc1C(C)(C)C`, the half-inhibitory concentration (IC50) in series [1] came to 5 µM; at Ecdysone receptor, 6.5 µM.
For `C=C1C(CC(C)C)=C(C#N)C(=O)N1c1cc(Cl)c(Cl)cc1Cl`, in that order: 2.7 µM and 5.5 µM.
As for `C=C1C(c2ccccc2)=C(C#N)C(=O)N1C1CCCCC1`, the half-inhibitory concentration (IC50) is 7.5 µM in series [1] and 12.5 µM on Ecdysone receptor. Further, the LC50 in series [2] was 130 µg/mL (≈ 467 µM).
On to `C=C1C(CCCC)=C(C#N)C(=O)N1c1c(C)cccc1CC`, for which the half-inhibitory concentration (IC50) in series [1] is 46 µM; on Ecdysone receptor, 33 µM.
For `CC(C)(O)CC[C@@H](O)[C@](C)(O)[C@H]1CC[C@@]2(O)C3=CC(=O)[C@@H]4C[C@@H](O)[C@@H](O)C[C@]4(C)[C@H]3CC[C@]12C` [20-HYDROXYECDYSONE] the same measures were 24 µM and 5.5 µM.
For `CC(C)CC[C@@H](O)[C@](C)(O)[C@H]1CC[C@@]2(O)C3=CC(=O)[C@@H]4C[C@@H](O)[C@@H](O)C[C@]4(C)[C@H]3CC[C@]12C` [PONASTERONE A], in that order: 1.1 µM and 0.9 µM.
For `C=C1C(C(C)C)=C(C#N)C(=O)N1c1ccccc1C(C)(C)C` the same measures were 9.5 µM and 15 µM.
In the case of `C=C1C(C)=C(C#N)C(=O)N1c1cc(Cl)cc(Cl)c1`, the values for the IC50 (in series [1]; at Ecdysone receptor) were 9.8 µM and 27.5 µM, respectively.
For `C=C1C(C)=C(C#N)C(=O)N1N1CCCCC1`, the IC50 in series [1] was found to be 125 µM. The LC50 in series [2] was found to be 244 µg/mL (≈ 1120 µM).
For `C=C1C(c2ccccc2)=C(C#N)C(=O)N1c1c(C)cccc1C(C)C`, the values for the IC50 (in series [1]; on Ecdysone receptor) were 43 µM and 55 µM, respectively.
For `C=C1C(CC)=C(C#N)C(=O)N1c1cc(Cl)c(Cl)cc1Cl` the same measures were 5.5 µM and 7.25 µM.
As to `C=C1C(C)=C(C#N)C(=O)N1c1ccc(Cl)c(Cl)c1`, the IC50 in series [1] is 15 µM. In series [2], the LC50 stood at 167 µg/mL (≈ 598 µM).
With `C=C1C(C)=C(C#N)C(=O)N1c1cc(Cl)c(C(C)(C)C)cc1Cl`, the IC50 amounted to 11.3 µM in series [1] and 8.5 µM at Ecdysone receptor.
For `C=C1C(C)=C(C#N)C(=O)N1c1c(C(C)C)cccc1C(C)C`, in that order: 20.8 µM and 23.5 µM.
Consider `C=C1C(CCCC)=C(C#N)C(=O)N1c1cc(Cl)ccc1C(C)(C)C`, for which the IC50 in series [1] was 4 µM; on Ecdysone receptor it was 5.5 µM.
For `C=C1C(CCCC)=C(C#N)C(=O)N1c1c(C)cccc1Cl`, in that order: 6 µM and 56 µM.
Turning to `C=C1C(C(C)C)=C(C#N)C(=O)N1c1c(C)cccc1C(C)C`, the IC50 stood at 27.5 µM in series [1] and 47 µM on Ecdysone receptor.
On to `C=C1C(C(C)C)=C(C#N)C(=O)N1c1c(C)cc(Cl)cc1Cl`, for which the IC50 in series [1] was 62.5 µM; on Ecdysone receptor it was 480 µM.
For `C=C1C(CCCC)=C(C#N)C(=O)N1c1cc(Cl)ccc1C`, in that order: 6 µM and 12.5 µM.
In the case of `C=C1C(CC(C)C)=C(C#N)C(=O)N1c1cc(C(F)(F)F)cc(C(F)(F)F)c1`, the IC50 in series [1] was found to be 6.3 µM. For the same compound, the LC50 in series [2] worked out at 26 µg/mL (≈ 67 µM).
As for `C=C1C(C)=C(C(=O)Nc2cccc(Cl)c2)C(=O)N1c1cccc(Cl)c1`, the IC50 is 12.5 µM in series [1] and 250 µM at Ecdysone receptor.
For `C=C1C(CC(C)C)=C(C#N)C(=O)N1c1c(C)cc(C)cc1C` the same measures were 30 µM and 175 µM.
For `C=C1C(C)=C(C(=O)c2ccccc2)C(=O)N1c1cccc(C(F)(F)F)c1` the same measures were 12.5 µM and 17.5 µM.
For `C=C1C(C(C)C)=C(C#N)C(=O)N1c1ccc(Cl)cc1C(C)(C)C` the same measures were 6.5 µM and 42 µM.
